Screening data deposited in PubChem by Sanford-Burnham Center for Chemical Genomics.
Only a sample is shown.
Apaf-1 act = activators of human Apaf-1 apoptosome, primary screen, biochemical, DEVD-Rh110 fluorescence, uHTS. Apoptotic protease-activating factor 1 (Homo sapiens), O14727. Apaf-1 apoptosome caspase-3 activation; stronger effect = lower value. activity change, negative = activation, % at 20 µM. actives 0.31% (n = 330,000). AID 489031, 2010;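 active = activity change at or below -40% at 20 µM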
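Assay system – biochemical Apaf-1 apoptosome reconstitution · Medium – 20 mM HEPES buffer, pH 7.5, containing CHAPS and BSA · Incubation – 30 min preincubation, 50 min reaction, room temperature · Measured by – Caspase-3-released Rh110 fluorescence, 540 nm emission, 480 nm excitation · Read-out – Caspase-3 cleavage activity downstream of Apaf-1 activation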
Rh110 act interf = Rh110 fluorescence interference by putative Apaf-1 activators, confirmation, artefact control for Apaf-1 activator project, biochemical, 20 µM; quenched caspase reaction, Ex480/Em540; fluorescence interference (activity change), % at 20 µM, hits read low; 980 tested, under 10 active; AID 504616, 2011; shares compounds with Apaf-1 act;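 active = mean activity change at or below -40% when tested at 20 µM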
Apaf-1 act conf = Apaf-1 activators, single-dose retest, confirmation, biochemical, fluorescence, DEVD-Rh110, 20 µM | shares compounds with Apaf-1 act | reconstituted apoptosome caspase-3 activity; stronger effect = lower value | activity change, negative = activation, % at 20 µM | actives 5% (n = 980) | AID 504617, 2011;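 active = mean activity change at or below -40%, meaning activation of 40% or more, at 20 µM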
Of the large screens only hits and unclear results are named; the others gave an inactive call (follow-up assays come after a bar, where shown).

COc1ccc(Cl)cc1C(=O)NNC(=O)COC(=O)c1ccc(Br)o1	Apaf-1 act -41 | Rh110 act interf inactive | Apaf-1 act conf inactive
Cn1ccc2cc3c(cc21)CCN3C(=O)Nc1cccnc1	none
C#CCOCCOCCOCCNc1nc(N2CCN(C(=O)CCCCCCCCCCNC(=O)[C@H]([C@@H](C)CC)n3cc(CCCCCN)nn3)CC2)nc(N2CCN(C(=O)CCCCCCCCCCNC(=O)[C@H](CCCCN)n3cc(CCCC(=O)O)nn3)CC2)n1	none
COc1cccc(CN(C)C(=O)c2ccc(C)c(S(=O)(=O)N3CCCCC3)c2)c1	none
O=C(NCc1ccccc1)C1(CC2CC(c3ccccc3)=NO2)CCNCC1 (stereo not given)	none
S=C1NCCc2ccc(Cl)cc2C1c1ccccc1Cl (stereo not given)	Apaf-1 act -514 | Rh110 act interf inactive | Apaf-1 act conf inactive
O=C(NC1CCCCC1)C(c1ccncc1)N(C(=O)c1csnn1)c1ccccc1F (stereo not given)	Apaf-1 act -127.8 | Rh110 act interf inactive | Apaf-1 act conf inactive
Cc1ccc(-c2ccc(/C=N\NC(=O)C3C(=O)NCC3c3ccccc3)o2)cc1Cl (stereo not given)	none
Cc1ccc(N2CC(C(=O)N3CCC(C(=O)Nc4nnc(C(C)(C)C)s4)CC3)CC2=O)cc1 (stereo not given)	Apaf-1 act -384 | Rh110 act interf inactive | Apaf-1 act conf inactive
COc1cc2c(C#N)c(N3CCc4ccccc4C3)nc(N)c2c(N)n1	none
CCN(CC)CCOC(=O)c1ccc(N/C=C(/C#N)c2nc(-c3ccc4c(c3)OCO4)cs2)cc1	none
Fc1ccc(C2=NOC(c3nnc(-c4ccccc4)o3)C2)cc1 (stereo not given)	Apaf-1 act -461 | Rh110 act interf inactive | Apaf-1 act conf inactive
CCN(CC)CCOC(=O)c1ccc(NC(=O)CCCN2C(=O)/C(=C\c3cccs3)SC2=S)cc1	none
O=C(O)c1cc(O)c2c(c1)[C@@H]([C@H]1c3cc(C(=O)O)cc(O)c3C(=O)c3c(O[C@@H]4O[C@H](CO)[C@@H](O)[C@H](O)[C@H]4O)cccc31)c1cccc(OC3O[C@H](CO)[C@@H](O)[C@H](O)[C@H]3O)c1C2=O (stereo not given in full)	none
Nc1nn2c(-c3ccccc3)cc(=O)[nH]c2c1N=Nc1ccc(O)cc1	none
CC(C)(C)NC(=O)C[C@H]1C[C@H](C(=O)N2CCOCC2)[C@@]2(CCC3CCCC3)c3[nH]c4ccc(Cl)cc4c3CCN2C1=O	none
COc1ccc(C2=C(CN(C)C)C(c3ccccc3)c3ccccc3O2)cc1 (stereo not given)	none
CCN(Cc1ccccc1)S(=O)(=O)c1ccc(C(=O)N(CCCN(C)C)c2nc3cc4c(cc3s2)OCCO4)cc1	none
COc1cccc2c1[C@@H]1CN(CCCCn3c(=O)[nH]c4c(sc5ncc(-c6ccccc6)nc54)c3=O)C[C@@H]1CO2	none
COCCNC(=O)c1c[nH]c2ccc(S(=O)(=O)N(C)c3ccc(C)c(C)c3)cc2c1=O	Apaf-1 act -68 | Rh110 act interf inactive | Apaf-1 act conf inactive
COc1ccc(CCNc2nc(-c3ccc(F)cc3)c(CC(=O)O)s2)cc1OC	Apaf-1 act -162 | Rh110 act interf inactive | Apaf-1 act conf inactive
O=C(NNc1cc(N2CCOCC2)nc(N2CCOCC2)n1)c1ccc(Cl)cc1Cl	none
COc1ccccc1N1CCN(C(=O)c2cc(C(C)(C)C)oc2C)CC1	Apaf-1 act -380 | Rh110 act interf inactive | Apaf-1 act conf inactive
CCC(CO)Oc1cc(NCc2cccc(C)c2)c2ncn(C(C)C)c2c1 (stereo not given)	none
C#CCOCCOCCOCCNc1nc(N2CCN(C(=O)CCCCCCCCCCNC(=O)[C@@H](CCC(=O)O)n3cc(CCCCCN)nn3)CC2)nc(N2CCN(C(=O)CCCCCCCCCCNC(=O)[C@H]([C@@H](C)CC)n3cc(CCCCCN)nn3)CC2)n1	none
O=C(Nc1ccccc1OC(F)F)c1oc2ccccc2c1COc1ccccc1	Apaf-1 act -180 | Rh110 act interf inactive | Apaf-1 act conf inactive
O=C(N/N=C/c1ccc(OC(=O)c2ccccc2)cc1)c1ccc(CN2CCOCC2)cc1	Apaf-1 act -68 | Rh110 act interf inactive | Apaf-1 act conf inactive
COc1ccc(-c2noc(COc3ccc4ccccc4c3Br)n2)cc1OC	Apaf-1 act -136 | Rh110 act interf inactive | Apaf-1 act conf inactive
CCOc1ccc(NC(=O)CN(C)S(=O)(=O)c2ccc(-c3ccc(=O)[nH]n3)s2)cc1	Apaf-1 act -86.0 | Rh110 act interf inactive | Apaf-1 act conf inactive
O=S1(=O)N=C(Nc2ccc(S(=O)(=O)N3CCCCC3)cc2)c2ccccc21	Apaf-1 act -44 | Rh110 act interf inactive | Apaf-1 act conf inactive
CCOC(=O)c1cc(-c2ccc(/C=C3/C(=O)N(c4ccc(C(=O)O)cc4)N=C3C)o2)ccc1Cl	none
CCCC[n+]1ccn(C2=C([O-])c3ccccc3C(=O)/C2=N\S(=O)(=O)c2ccc(Br)cc2)c1	none
O=[N+]([O-])c1ccc(/C=C/c2ccc3cccc([N+](=O)[O-])c3n2)cc1	Apaf-1 act -107 | Rh110 act interf inactive | Apaf-1 act conf inactive
O=C1C(NS(=O)(=O)c2cccs2)=C(N2CCN(c3ccccc3)CC2)C(=O)c2ccccc21	none
COc1ccc(-c2cc(-c3ccc(F)cc3)nc(N3CCN(C)CC3)n2)cc1	none
